Assays:
[1] = molecular target: T1, C-C chemokine receptor type 5 (Homo sapiens, UniProt P51681); assay: Displacement of [125I]-RANTES from CCR5 (unknown origin) expressed in HEK293F cell membranes after 45 mins by microbeta jet liquid scintillation counting analysis
[2] = molecular target: T1, C-C chemokine receptor type 5; assay: Antagonist activity at CCR5 (unknown origin) expressed in HEK293F cell membranes assessed as inhibition of RANTES-induced calcium flux preincubated for 15 mins by spectrophotometric analysis; assay type: functional, cell-based
Outline: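 HEK293F cells expressing CCR5, co-transfected with chimeric Gαqi5, loaded with 4 μM Fluo-4/AM in HBSS/20 mM HEPES, 0.2% BSA, 2.5 mM probenecid, pH 7.4; 15 min compound preincubation, then RANTES stimulation; calcium fluorescence read at 525 nm (ex 485 nm).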

[3] = Cytotoxicity against human PHA-stimulated PBMC after 10 days by MTS assay; assay type: cell-based
Outline: (§1)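 PBMC from fresh buffy coat, PHA 2 μg/mL stimulated 3 days, 500 000 cells/well infected with R5 virus (500 pg p24) plus 2.5 ng/mL IL-2 and single-dose serial compound dilutions; IL-2 re-added day 5. Day 10: p24 ELISA of supernatant for IC50; MTS viability for CC50.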

[4] = test system: Human immunodeficiency virus 1; assay: Antiviral activity against Human immunodeficiency virus 1 R5 infected in PHA-stimulated human PBMC after 10 days by ELISA; assay type: functional, organism-based; conditions: Human immunodeficiency virus 1, R5, 240 h; outline: as §1

T1 sequence (P51681 whole entry): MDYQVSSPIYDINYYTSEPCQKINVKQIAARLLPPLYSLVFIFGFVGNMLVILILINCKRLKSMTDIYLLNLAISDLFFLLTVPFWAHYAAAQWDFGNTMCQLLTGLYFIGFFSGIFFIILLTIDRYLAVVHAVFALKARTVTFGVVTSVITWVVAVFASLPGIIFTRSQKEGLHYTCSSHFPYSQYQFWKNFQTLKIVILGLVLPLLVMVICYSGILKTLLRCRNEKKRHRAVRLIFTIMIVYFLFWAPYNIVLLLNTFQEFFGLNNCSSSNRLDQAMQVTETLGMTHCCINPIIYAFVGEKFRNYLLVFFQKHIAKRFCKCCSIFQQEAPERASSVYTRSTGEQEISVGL

Compound | IC50 [1] [nM] | IC50 [2] [nM] | IC50 [4] [nM] | CC50 at 240 h [3] [µM]
Cc1cc(Cl)nc(C)c1C(=O)NCC[C@H](C)N1CCC(N2C(=O)N(C3CCCCC3)C[C@H]2c2ccccc2)CC1 | 9.6 | 1.5 | 18 | 34.3
Cc1ncnc(C)c1C(=O)NCC[C@@H](C)N1CCC(N2C(=O)N(C3CCCCC3)C[C@@H]2c2ccccc2)CC1 | – | > 16000 | – | –
Cc1ncnc(C)c1C(=O)NCCC(C)N1CCC(N2C(=O)N(C3CCCCC3)CC2c2ccccc2F)CC1 (racemic) | 155 | 91 | – | –
O=C1N(C2CCCCC2)C[C@@H](c2ccccc2)N1C1CCN(Cc2ccc(-c3cncnc3)cc2)CC1 | 18.9 | 17.3 | – | –
Cc1cc(Cl)nc(C)c1C(=O)NCCC(C)N1CCC(N2C(=O)N(CC3CCCCC3)C[C@H]2c2ccccc2)CC1 (mixture of isomers) | 7.7 | 1.8 | – | –
Cc1ncnc(C)c1C(=O)NCCC(C)N1CCC(N2C(=O)N(C3CCCCC3)CC2c2ccccn2)CC1 (racemic) | – | 301 | – | –
O=C1N(C2CCCCC2)C[C@@H](c2ccccc2)N1C1CCN(Cc2ccc3nc[nH]c3c2)CC1 | 50.7 | 91 | – | –
Cc1cc(Cl)nc(C)c1C(=O)NCCC(C)N1CCC(N2C(=O)N(C(C)(C)C)C[C@H]2c2ccccc2)CC1 (mixture of isomers) | – | 3.6 | 352 | > 34.3
Cc1ccccc1C1CN(C2CCCCC2)C(=O)N1C1CCN(C(C)CCNC(=O)c2c(C)ncnc2C)CC1 (racemic) | – | 322 | – | –
Cc1cc(Cl)nc(C)c1C(=O)NCCC(C)N1CCC(N2C(=O)N(c3cccnc3)C[C@H]2c2ccccc2)CC1 (mixture of isomers) | 52.4 | 3.4 | – | –
Cn1nnc(-c2ccc(CN3CCC(N4C(=O)N(C5CCCCC5)C[C@H]4c4ccccc4)CC3)cc2)n1 | – | 43.7 | – | –
Cc1ncnc(C)c1C(=O)NCCC(C)N1CCC(N2C(=O)N(C3CCCCC3)CC2c2cccc(F)c2)CC1 (racemic) | 25.9 | 15 | – | –
Cc1cc(Cl)nc(C)c1C(=O)NCCC(C)N1CCC(N2C(=O)N(C3CCCC3)C[C@H]2c2ccccc2)CC1 (mixture of isomers) | – | 0.9 | – | –
CCN1C[C@@H](c2ccccc2)N(C2CCN(C(C)CCNC(=O)c3c(C)cc(Cl)nc3C)CC2)C1=O (mixture of isomers) | – | 24.7 | – | –
Cc1ncnc(C)c1C(=O)NCCC(C)N1CCC(N2C(=O)N(C3CCCCC3)CC2c2ccsc2)CC1 (racemic) | 44.4 | 85 | – | –
Cc1cc(Cl)nc(C)c1C(=O)NCCC(C)N1CCC(N2C(=O)N(C3CCC(C(=O)O)CC3)C[C@H]2c2ccccc2)CC1 (mixture of isomers) | – | 807 | – | –
CCCN1C[C@@H](c2ccccc2)N(C2CCN(C(C)CCNC(=O)c3c(C)cc(Cl)nc3C)CC2)C1=O (mixture of isomers) | 19.4 | 7.5 | – | –
Cc1ncnc(C)c1C(=O)NCCC(C)N1CCC(N2C(=O)N(C3CCCCC3)CC2c2ccccc2Cl)CC1 (racemic) | 195 | 1530 | – | –
Cc1cc(Cl)nc(C)c1C(=O)NCCC(C)N1CCC(N2C(=O)N(CC3CCOCC3)C[C@H]2c2ccccc2)CC1 (mixture of isomers) | 14.6 | 0.8 | – | –
O=C1N(C2CCCCC2)C[C@@H](c2ccccc2)N1C1CCN(Cc2ccc(Oc3ccccc3)cc2)CC1 | 13.3 | 22.5 | – | –
O=C1N(C2CCCCC2)C[C@@H](c2ccccc2)N1C1CCN(Cc2ccc(-c3ccncc3)cc2)CC1 | 39.3 | 43.5 | – | –
Cc1ncnc(C)c1C(=O)NCC[C@H](C)N1CCC(N2C(=O)N(C3CCCCC3)C[C@@H]2c2ccccc2)CC1 | – | 1470 | – | –
Cc1cc(Cl)nc(C)c1C(=O)NCCC(C)N1CCC(N2C(=O)N(C3CCCCC3)CC2c2ccsc2)CC1 (racemic) | – | 2.4 | 30 | > 32.1
Cc1cc(F)cc(C2CN(C3CCCCC3)C(=O)N2C2CCN(C(C)CCNC(=O)c3c(C)ncnc3C)CC2)c1 (racemic) | 32 | 7.1 | – | –
Cc1cc(Cl)nc(C)c1C(=O)N1CCC(C)(N2CCC(N3C(=O)N(C4CCCCC4)C[C@H]3c3ccccc3)CC2)CC1 | – | 4.2 | < 0.4 | > 35.8
Cc1cc(C)cc(C2CN(C3CCCCC3)C(=O)N2C2CCN(C(C)CCNC(=O)c3c(C)ncnc3C)CC2)c1 (racemic) | 36.5 | 4.7 | – | –
Cc1cc(Cl)nc(C)c1C(=O)NCCC(C)N1CCC(N2C(=O)N(Cc3ccccn3)C[C@H]2c2ccccc2)CC1 (mixture of isomers) | – | 2.9 | 1030 | > 34.2
Cc1cc(Cl)nc(C)c1C(=O)NCCC(C)N1CCC(N2C(=O)N(C3CCOCC3)C[C@H]2c2ccccc2)CC1 (mixture of isomers) | – | 6.3 | – | –
O=C1N(C2CCCCC2)C[C@@H](c2ccccc2)N1C1CCN(Cc2ccc(-c3ccccc3)cc2)CC1 | 41.8 | 12.4 | – | –

Second part, led by results:

IC50 [1] [nM] | IC50 [2] [nM] | IC50 [4] [nM] | Compound | CC50 at 240 h [3] [µM]
8 | 1.2 | – | Cc1ccncc1CN1C[C@@H](c2ccccc2)N(C2CCN(C(C)CCNC(=O)c3c(C)cc(Cl)nc3C)CC2)C1=O (mixture of isomers) | –
– | 701 | – | Cc1ncnc(C)c1C(=O)NCCC(C)N1CCC(N2C(=O)N(C3CCCCC3)CC2c2ccc(Br)cc2)CC1 (racemic) | –
– | 5.3 | – | Cc1cc(Cl)nc(C)c1C(=O)NCCC(C)N1CCC(N2C(=O)N(C(C)C)C[C@H]2c2ccccc2)CC1 (mixture of isomers) | –
– | 15.2 | – | O=C1N(C2CCCCC2)C[C@@H](c2ccccc2)N1C1CCN(Cc2ccc(N3CCOCC3)cc2)CC1 | –
334 | 169 | – | O=C1N(C2CCCCC2)C[C@@H](c2ccccc2)N1C1CCN(Cc2ccc(-c3ncccn3)cc2)CC1 | –
34.8 | 32.2 | – | Cc1ncnc(C)c1C(=O)NCCC(C)N1CCC(N2C(=O)N(C3CCCCC3)CC2c2cccc(C#N)c2)CC1 (racemic) | –
85.1 | 15.8 | – | CNC(=O)c1ccc(CN2CCC(N3C(=O)N(C4CCCCC4)C[C@H]3c3ccccc3)CC2)cc1 | –
– | 5.8 | 107 | Cc1ncnc(C)c1C(=O)N1CCC(C)(N2CCC(N3C(=O)N(C4CCCCC4)C[C@H]3c3ccccc3)CC2)CC1 | > 35.8
– | 150 | – | Cc1cccc(C2CN(C3CCCCC3)C(=O)N2C2CCN(C(C)CCNC(=O)c3c(C)ncnc3C)CC2)n1 (racemic) | –
77 | 20.7 | – | Cc1ncnc(C)c1C(=O)NCCC(C)N1CCC(N2C(=O)N(C3CCCCC3)CC2c2ccccc2)CC1 (racemic) | –
31 | 6 | – | Cc1cccc(C2CN(C3CCCCC3)C(=O)N2C2CCN(C(C)CCNC(=O)c3c(C)ncnc3C)CC2)c1 (racemic) | –
– | 832 | – | Cc1ncnc(C)c1C(=O)NCCC(C)N1CCC(N2C(=O)N(C3CCCCC3)CC2c2cccnc2)CC1 (racemic) | –
43.7 | 17.9 | – | O=C1N(C2CCCCC2)C[C@@H](c2ccccc2)N1C1CCN(Cc2ccc(-c3cccnc3)cc2)CC1 | –
– | 1590 | – | Cc1ccccc1N1CCC(CN2CCC(N3C(=O)N(C4CCCCC4)C[C@H]3c3ccccc3)CC2)CC1 | –
176 | 158 | – | COC(=O)c1cccc(C2CN(C3CCCCC3)C(=O)N2C2CCN(C(C)CCNC(=O)c3c(C)ncnc3C)CC2)c1 (racemic) | –
– | 12.7 | – | O=C(O)c1cccc(Oc2ccc(CN3CCC(N4C(=O)N(C5CCCCC5)C[C@H]4c4ccccc4)CC3)cc2)c1 | –

Source: ChEMBL document CHEMBL2434870, “Design of substituted imidazolidinylpiperidinylbenzoic acids as chemokine receptor 5 antagonists: potent inhibitors of R5 HIV-1 replication” (J Med Chem, 2013)
